This is a sample that favours compounds with a hit; in the whole collection about 2.2% have one here.
NR2E3 ag-1: activates human NR2E3 receptor; 360,000 tested, 0.35% active; CHO-S Gal4-NCOR/VP16-NR2E3 two-hybrid, luciferase; inhibition of corepressor binding, % at 3.98 µM; Q9Y5X4;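 active = inhibition above the mean of all tested compounds plus 3 SD, cut at about 70% in these data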;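 also: 0% = DMSO with NR2E3 transfected cells and 100% = cells lacking NR2E3 construct; higher means lower luciferase signal from less NR2E3 corepressor binding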
NR2F2 inh: NR2F2 (human) inhibition, primary screen. inhibition, % at 8.6 µM. AID 686940. HEK293T NGFI-A luciferase reporter, luminescence. 370,000 tested, 0.7% active;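 active = inhibition above a per-plate cutoff, mean inhibition of test wells between control levels plus 3 SD, cut at about 38% in these data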;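 also: cells cotransfected with COUP-TFII expression vector driving the NGFI-A reporter; 0% = median of COUP-TF2 test wells and 100% = reporter-only cells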
Target sequence (P24468 whole entry, looked up): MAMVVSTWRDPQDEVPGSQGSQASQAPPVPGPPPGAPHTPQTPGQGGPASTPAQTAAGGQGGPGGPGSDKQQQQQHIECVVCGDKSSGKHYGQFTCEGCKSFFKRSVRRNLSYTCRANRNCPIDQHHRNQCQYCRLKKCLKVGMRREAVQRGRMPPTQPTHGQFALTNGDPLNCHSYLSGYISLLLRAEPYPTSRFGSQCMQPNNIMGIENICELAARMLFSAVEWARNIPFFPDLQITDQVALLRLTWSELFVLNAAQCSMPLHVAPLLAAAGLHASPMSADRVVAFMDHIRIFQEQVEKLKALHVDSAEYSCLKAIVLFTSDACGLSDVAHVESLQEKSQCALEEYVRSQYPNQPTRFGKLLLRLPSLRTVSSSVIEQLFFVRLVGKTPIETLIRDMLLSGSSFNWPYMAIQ
SMARCA2 act: increases SMARCA2 function in MMTV reporter cells; MG213 cells, MMTV-luciferase reporter, dexamethasone, overnight; activation, % at 9.1 µM; 370,000 tested, 1% active; in the data active = activation above about 7.8%;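 also: 0% = vehicle wells and 100% = reference activator wells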
GalR3 antag: blocks the human galanin receptor 3; O60755; HEK293 GalR3-CNG cAMP membrane potential fluorescence; galR3 body fused to GalR1 C-terminus; inhibition, % at 3 µM; 360,000 tested, 0.44% active; AID 651719;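 active = inhibition above the screen-wide average plus 3 SD, cut at about 13% in these data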;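 also: forskolin and galanin both at EC90 stimulate the cells; cAMP rise reported by CNG channel membrane potential dye signal; 0% = forskolin plus galanin with DMSO and 100% = forskolin alone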
NR2E3 ag-2: activates human photoreceptor nuclear receptor NR2E3 | 320,000 tested, 0.12% active | Q9Y5X4 | GST-NR2E3/biotin-RetCOR TR-FRET, 1536-well | AID 2300 | inhibition of corepressor binding, % at 4.78 µM;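 active = percent inhibition above the cutoff of mean plus 3 SD of all tested compounds, set per screening campaign, cut at about 20% in these data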;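 also: 0% = DMSO wells and 100% = biotin wells as full block of FRET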
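Material: NR2E3–RetCOR corepressor complex / Incubation: Compound–protein incubation for 5 h at 4 °C / Dosing: compound at 4.8 µM, single dose / Detection: time-resolved FRET / Benchmarks: high control biotin, low control 0.6% DMSO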
SMARCA2 conf: confirmation of SMARCA2 (BRM) function activators; 3,500 tested, 30% active; activation, % at 9.1 µM; shares compounds with SMARCA2 act; MG213 cells, MMTV-luciferase with dexamethasone, luminescence, overnight; MG213 cells expressing E1A, Rb sequestered; DMSO wells 0%, reference activator 100%;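 active = activation above its plate's cutoff, the mean activation of tested wells plus 3 SD, cut at about 7.9% in these data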
VP16 Luc act: GAL4-VP16 reporter activation counter-screen | activation, % at 9.1 µM | HEK293 GAL4-VP16 pG5luc reporter, luciferase luminescence; scaled: DMSO wells 0%, SAHA wells 100% | 3,500 tested, 41% active | AID 686939 | shares compounds with SMARCA2 act;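 active = activation above the solvent-only control well mean plus 3 SD, averaged across control plates, cut at about 5.2% in these data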
* marks the source's active call; other numbers are inactive results; nt = no result shown.

SMILES	NR2E3 ag-1	NR2F2 inh	SMARCA2 act	GalR3 antag	NR2E3 ag-2	SMARCA2 conf	VP16 Luc act
COC(=O)c1ccc(C2C(C(=O)c3cc4ccccc4o3)=C(O)C(=O)N2CCN2CCOCC2)cc1 (stereo not drawn)	-9	-1	1	2	2	nt	nt
CCOC(=O)c1ccc(-n2c(CN3CCN(CCO)CC3)nc3ccc([N+](=O)[O-])cc3c2=O)cc1	-34	2	9.5*	-3	-5	9.8*	1
O=S1(=O)c2c(NCc3ccco3)cccc2Oc2ccccc2CN1Cc1cn(Cc2ccc(F)cc2)nn1	nt	-6	1	nt	nt	nt	nt
Cc1ccc(N2CC(C(=O)Nc3ccncc3)CC2=O)cc1 (stereo not drawn)	10	-9	-1	-1	0	nt	nt
COc1ccc2c(c1)CC/C(=C\c1ccc(C)o1)C2=O	-65	-34	11*	-4	1	18*	14*
O=C(Nc1nc2ccccc2[nH]1)C1CCC1	-104	-17	8.9*	-8	-1	3	8.7*
Cc1nnc(N/N=C/c2ccc(-c3ccccc3F)o2)n1N	-182	-16	12*	-2	-2	7	9.2*
COc1ccc(C(=O)Nc2nc3ccccc3[nH]2)cc1OC	-96	-40	11*	-2	-1	6	10*
COc1ccc(-c2cc3ccc(OCC(N)=O)cc3oc2=O)cc1OC	-2	-26	0	-6	2	nt	nt
Cc1cccc(NC(=O)c2ccc(Cl)c(S(=O)(=O)N3CCc4ccccc43)c2)n1	-30	19	-6	-2	0	nt	nt
FC(F)(F)c1ccccc1NC(=S)OCCN1CCCC12CCC(c1ccccc1)CC2 (stereo not drawn)	nt	24	nt	nt	nt	nt	nt
CN1CCC[C@H]1CCNc1ccc2c(=O)c3ccccc3n(C)c2c1	-41	-75	27*	-7	nt	53*	8.6*
CCN(CC)CCCNc1nc2ccccc2c2nc(-c3ccncc3)nn12	-1	1	23*	-3	2	35*	0
Oc1ccc(-c2cnc(-c3ccc(O)cc3)nc2)cc1	-39	-112	13*	-8	2	12*	11*
Cc1ccc(-c2cc3nc4c(c(=O)n3[nH]2)CCCC4)cc1	-99	-35	6	0	4	nt	nt
CCc1ccc(CN(C)C(=O)c2cc(COc3cncc(Cl)c3)on2)cc1	-22	4	-3	-7	nt	nt	nt
Oc1ccccc1C=Nn1c(-c2ccccc2F)n[nH]c1=S	nt	11	7	nt	nt	nt	nt
CC(=O)c1ccc(S(=O)(=O)N2CCCC2)cc1	-61	-28	1	-8	-2	nt	nt
Cc1ccccc1NC(=O)Nc1nc2ccc(S(C)(=O)=O)cc2s1	-50	-34	9.2*	4	4	3	4
CCc1ccc(NC(=O)C(=O)NCC2CCCO2)cc1 (stereo not drawn)	-50	-34	11*	-3	2	4	16*
CN(CC(=O)NCc1ccncc1)S(=O)(=O)c1ccc(F)cc1	-10	-4	8.3*	-8	3	-2	0
C/C(CC(=O)Nc1ccc(F)cc1)=N\NC(=O)c1ccccn1	-130	-76	9.2*	2	-5	-3	5
CN1C2=N[C@H](c3cccc(C(F)(F)F)c3)CC(=O)N2/C(=C\c2ccccc2)[C@H]1c1ccccc1	nt	6	nt	nt	nt	nt	nt
Clc1ccc(N=NN2CCOCC2)cc1	19	0	-5	-4	-1	nt	nt
Cn1c(N)c(C(=O)COC(=O)c2ccc(Cl)c(S(=O)(=O)N3CCCCC3)c2)c(=O)n(C)c1=O	-20	-7	12*	-10	0	-1	-2
CCCNC(=O)C[C@H]1CC[C@H]2[C@@H](COc3ccc(NC(=O)c4cncs4)cc3C(=O)N2C)O1	nt	-3	-1	nt	nt	nt	nt
CC1CCCN(C(=O)c2ccc3c(c2)OCCO3)C1 (stereo not drawn)	-62	-11	9.9*	-7	3	1	5.5*
COC(=O)Cc1csc(Nc2ccccc2)n1	-20	-18	8.4*	-4	-1	6	4
CC(C)CNC(=O)OCc1cn(Cc2ccccc2C(F)(F)F)nn1	nt	-2	0	nt	nt	nt	nt
CC(=O)C1CCC2C3CC=C4CC(SC(=N)N)CCC4(C)C3CCC12C (stereo not drawn)	18	35	10*	-1	nt	-6	1
